Assay outcomes: PubChem, several laboratories
Shown are actives, neighbours in structure and some others; about 2.9% of the full set was active somewhere.
ADAM10 inh – inhibitors of human ADAM10 | O14672 | recombinant ADAM10, EDANS/DABCYL FRET peptide cleavage, 3 h | inhibition, % at 7 µM | hit rate 0.62% among 370,000 | AID 720582;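 active = inhibition above a per-campaign cutoff equal to the mean of compounds falling between control-based bounds plus 3 SD, cut at about 20% in these data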;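 note: 0% = DMSO wells while the 100% control is not disclosed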
Target sequence (O14672 214-748 limits assumed): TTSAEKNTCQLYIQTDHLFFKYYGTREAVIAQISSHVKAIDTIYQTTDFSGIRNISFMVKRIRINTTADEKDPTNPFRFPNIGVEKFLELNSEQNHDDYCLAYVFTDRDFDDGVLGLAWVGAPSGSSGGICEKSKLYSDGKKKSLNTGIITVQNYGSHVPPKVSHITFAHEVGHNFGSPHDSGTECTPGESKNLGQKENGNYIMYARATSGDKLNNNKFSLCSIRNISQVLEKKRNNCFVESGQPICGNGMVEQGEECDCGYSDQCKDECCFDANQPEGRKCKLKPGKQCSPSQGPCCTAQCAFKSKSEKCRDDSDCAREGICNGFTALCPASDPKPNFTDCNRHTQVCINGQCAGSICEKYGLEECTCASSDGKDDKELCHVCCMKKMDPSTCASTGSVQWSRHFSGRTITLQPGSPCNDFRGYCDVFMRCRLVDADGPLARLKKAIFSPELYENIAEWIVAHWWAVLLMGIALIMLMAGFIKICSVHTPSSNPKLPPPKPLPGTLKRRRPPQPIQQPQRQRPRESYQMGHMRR
FAS TE block – inhibitors of human fatty acid synthase thioesterase domain; P49327; recombinant FAS-TE, OMFH fluorogenic substrate, fluorescence endpoint; inhibition, % at 15 µM; hit rate 0.67% among 360,000; AID 602261;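 active = compounds whose normalised, plate-corrected inhibition of enzyme fluorescence in the single-dose primary screen is 50% or more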;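 note: 0% = DMSO with enzyme and 100% = substrate without enzyme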
CaV13 FRET inh – Disruptors of the CACNA1D IQ motif to Ca2+-dependent inactivation inhibitor domain association, primary screening, Förster resonance energy transfer in intact living …; HEK cells, CFP/YFP FRET ICDI-IQ, plate reader, 10 min; percent FRET-ratio fall versus neutral wells; inhibition, % at 12.3 µM; hit rate 0.098% among 340,000; AID 743397;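 active = mean replicate inhibition of at least 30% and at least 1% of replicates passing that level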;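 note: 0% = median of the neutral control wells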
ADAM17 inh – ADAM17 inhibition, QFRET primary screen. hit rate 0.83% among 370,000. recombinant ADAM17, EDANS/DABCYL FRET peptide cleavage. inhibition, % at 6.95 µM;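 active = inhibition above the mean of compounds lying between control limits plus 3 SD, set per campaign, cut at about 8.5% in these data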;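 note: 0% = DMSO-only wells as the low control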
Arr AP2 block – blocks beta-arrestin peptide binding to AP2 adaptin. AID 504490. hit rate 0.31% among 340,000. inhibition, % at 10 µM. FITC-arrestin peptide / GST-AP2 beads, flow cytometry; AP2 beta2 appendage carries R879A mutation;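 active = inhibition above a set limit, near 3 SD of compounds lacking own fluorescence, cut at about 54% in these data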;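 note: plate controls were DMSO wells for no effect and 5 µM unlabelled arrestin peptide for full effect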
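Assay system: GST-AP2 R879A bound to glutathione beads, E. coli-expressed; Medium: PBS with 0.05% Tween 20 and 0.1% BSA; Also added: fluorescein-tagged arrestin peptide at 50 nM final; Timing: 12 min plus 1 h, RT; Measured by: flow cytometry, FL1 (488/535 nm); Evaluation: percent drop in bead-associated FITC signal.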
CendR NRP1 mod – alters CendR peptide binding to human NRP-1; inhibition, % at 25 µM; hit rate 0.85% among 360,000; FAM-RPARPAR peptide binding to NRP-1, fluorescence polarization;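 active = inhibition or corrected inhibition above about 18%, plus a signal ratio from 0.5 to 1.5, limit read from the data, passing the limit was not always enough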
* marks the source's active call; other numbers are inactive results; i = inactive; · = no result shown; + = active, no number.

SMILES	ADAM10 inh	FAS TE block	CaV13 FRET inh	ADAM17 inh	Arr AP2 block	CendR NRP1 mod
Nc1ccc2nc(-c3ccccc3)cnc2c1	-44.5	-12.4	+	-13.3	-5.4	45.1
CCN(CC(=O)Nc1ccc2c(c1)OCCO2)C(=O)C(C)Oc1ccc(Cl)cc1 (stereo not given)	-6.9	2.2	-6.3	-1.5	9.8	-0.7
C#CCNC(=O)c1cc2cccnc2nc1N	i	·	-2.6	i	·	·
COC(=O)C[C@@H]1CC[C@H]2[C@@H](COc3ccc(NC(=O)Nc4ccccc4C)cc3C(=O)N2C)O1	1.0	·	·	1.2	·	·
O=C(COC(=O)C1CCN(S(=O)(=O)c2cccs2)CC1)Nc1ccccc1	5.8	0.4	-3.0	3.5	-19.7	15.6
COc1ccc(S(=O)(=O)N2CCCCC2c2cc(C(=O)Nc3ccc(OC)cc3C)no2)cc1 (stereo not given)	0.8	12.1	-4.5	1.7	·	44.9*
COc1ccc(CCNC(=O)CSC2=NS(=O)(=O)c3cc(F)ccc3N2)cc1OC	-1.1	-6.9	-15.8	-2.7	·	-8.2
COc1ccc(N2CC(C(=O)Nc3c(C(N)=O)oc4ccccc34)CC2=O)cc1 (stereo not given)	-8.6	-2.7	-2.9	-4.1	-3.4	3.1
O=C(CSc1ccccn1)N/N=C/C=C/c1ccccc1	7.0	-6.7	-3.7	-4.2	11.8	22.2*
CC(C)(C)OC(=O)NCCc1n[nH]c(=S)o1	15.9	0.9	-5.1	-1.6	-3.2	27.2*
Cc1cccc(NS(=O)(=O)c2cccs2)c1	2.8	-5.4	·	-2.1	44.2	36.3*
CC(=O)c1ccc(N2CCN(C(=O)/C=C/c3ccc(S(=O)(=O)N4CCOCC4)cc3)CC2)cc1	-4.0	3.5	-4.6	-8.1	17.2	25.6*
CCCCN(C)CCNC(=O)c1cc2cc3ccc(OC)cc3nc2o1	i	-2.9	-20.0	i	-10.4	21.1*
O=C(c1ccc(Cn2c(=O)[nH]c3ccccc3c2=O)cc1)N1CCN(c2ccc(Cl)cc2)CC1	-1.7	9.3	-5.4	2.6	-1.3	25.3*
COc1ccc(N/C=C/C(=O)C(C)(C)C)cc1	-3.7	1.0	4.2	-1.1	-2.5	31.1*
COC(=O)c1cc(-c2ccc(C)c(C)c2)c(=O)n2c1CCC2	-46.9	·	·	-19.2	·	·
COc1ccc(C(O)c2nc(-c3cc(F)cc(F)c3)cs2)cc1 (stereo not given)	13.7	18.7	-3.5	5.1	·	40.5*
C=C1CCN([C@@H](CC(C)C)C(=O)NCCC(C)C)S(=O)(=O)c2ccccc21	12.0	16.4	-11.0	3.1	-0.5	23.7*
O=C(c1ccco1)N1CCN(C(=S)Nc2cccc([N+](=O)[O-])c2)CC1	-16.6	3.3	-4.5	-10.3	23.9	21.2
Cc1ccccc1N1CCN(C(=O)CN2C(=O)CC(C)(C)S(=O)(=O)c3ccccc32)CC1	-4.9	·	·	-1.5	·	·
Fc1ccc(-n2nnc(-c3cccnc3)n2)cc1	7.6	-7.4	-12.5	4.9	26.9	26.9*
O=C(OCC#CCSc1nnc(-c2cccc3ncccc23)o1)c1ccc(F)cc1	-22.2	·	·	-6.5	·	·
Cn1cccc1C(=O)OCC(=O)Nc1ccc2c(c1)OCCO2	-18.7	-7.3	-6.5	-3.4	4.3	12.1
COC(=O)CCC(=O)OC1(C)C(=O)C=C2C=C(C3CC3)N(CCc3c[nH]c4ccccc34)C=C2C1=O (stereo not given)	-11.8	-9.3	-4.7	-3.6	2.4	-0.1
C#CCOCCOCCOCCNc1nc(N2CCN(C(=O)Cn3cc(CCO)nn3)CC2)nc(N2CCN(C(=O)[C@H](C)n3cc(CCCN=C(N)N)nn3)CC2)n1	4.2	-10.7	-9.5	-0.3	-5.2	22.6*
SMILES	ADAM10 inh	FAS TE block	CaV13 FRET inh	ADAM17 inh	Arr AP2 block	CendR NRP1 mod
CCOc1ccc(NC(=O)C2CC3CCC2C3)cc1 (stereo not given)	-3.7	-3.4	8.1	-2.1	0.9	27.5*
CCc1nc2ccc(C(=O)NCCOc3ccc(OC)cc3)cn2c1N(C)Cc1cccs1	14.2	8.0	-5.2	2.0	·	-12.6
CCS(=O)(=O)c1nc(S(=O)(=O)c2ccc(Cl)cc2)c(N2CCC3(CC2)OCCO3)s1	6.2	18.0	-2.0	3.9	-7.0	10.8
CC[C@@H]1C=C(C(=O)O)[C@H](c2ccc(C)cc2)N1S(=O)(=O)c1ccc(C)cc1	-9.6	-5.3	-3.9	-2.6	32.1	0.2
Cc1cccc(C(=O)OCC(=O)c2c(C)[nH]c3ccccc23)c1O	-11.8	33.2	-3.2	-4.7	-0.9	-0.7
COc1ccc(C(=O)COC(=O)c2nc3nccc(C)n3n2)cc1F	-5.5	-1.5	-1.9	-5.9	-10.5	-11.2
CC(=O)Nc1cccc(-c2ccnc3c2CC(C(=O)Nc2cccc(N(C)C)c2)O3)c1 (stereo not given)	-5.0	-0.5	-4.7	0.7	·	-21.0
Cc1ccc(NC(=O)C(C)N=C2NS(=O)(=O)c3ccccc32)cc1F (stereo not given)	-1.4	3.5	5.8	-5.3	0.6	21.0*
O=C(Nc1ccc(-c2nnc3n2CCCCC3)cc1)c1cc2ccccc2o1	-2.0	1.2	-0.5	-3.9	2.6	-16.1
CCOC(=O)C1=C(COC(=O)CNC(=O)c2ccc(C)cc2)NC(=O)NC1C (stereo not given)	0.7	-4.8	·	-2.8	-8.5	-5.0
COC(=O)CCC(=O)OC1(C)C(=O)C=C2C=C(C3CC3)N(CCCCO)C=C2C1=O (stereo not given)	0.1	-11.6	-7.7	-5.2	2.4	20.8*
Cc1[nH]n(-c2ccccc2)c(=O)c1C(C[N+](=O)[O-])c1ccccc1Cl (stereo not given)	0.9	-2.5	-1.4	0.0	-0.4	31.3*
CC(=O)Nc1ccc(S(=O)(=O)NC(C)C(=O)NCC(c2ccco2)N(C)C)cc1 (stereo not given)	-28.3	-8.2	-5.6	-8.4	6.8	26.9*
CC(C)(C)N1C(=O)[C@H]2[C@@H](c3ccc(Br)cc3)N3C(=O)N(c4ccccc4)C(=O)[C@@]3(C)[C@H]2C1=O	-0.7	7.7	-4.5	-3.1	-15.0	2.2
COc1ccccc1CN1CCNC(=O)C1CC(=O)NC1CCCCCC1 (stereo not given)	-17.0	-5.8	-5.5	-5.4	8.4	26.5*
Cc1cc(=O)[nH]c(Nc2ccc(Cl)cc2)n1	-7.7	-5.2	-7.0	-4.6	-14.4	22.5*
